The list is not random: actives were taken first. Their share in the collection is about 2.6%.
Rce1 inhib: inhibitors of yeast Ras-converting enzyme. Q03530. yeast membranes, quenched prenylated peptide cleavage fluorescence. calls only. 0.27% of 290,000 active. AID 2563;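 active = fall in fluorescence gain of 50% or more versus controls, with final raw signal at or below 3038400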
TAAR1 antag: antagonists of human TAAR1 | inhibition, % at 3 µM | Q96RJ0 | 1.5% of 360,000 active | CHO RD-HGA16 TAAR1, Fluo-8 calcium fluorescence, antagonist;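 active = inhibition above a per-plate cutoff, the mean inhibition of test compounds on that plate plus 3 SD, cut at about 49% in these data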
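System: RD-HGA16 CHO cells with stable hTAAR1 and Gα16 | Probe or stimulus: EC80 β-phenethylamine stimulus | Dosing: 3 µM, single point | Times: Dye loading 75 min at 37 °C, then 30 min room temperature | Measured by: Fluo-8 calcium-sensitive fluorescence | Read-out basis: % inhibition of agonist calcium response | Replicates: n of 1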
VLA-4 inh: inhibition in a human VLA-4 binding assay; P13612; VLA-4 expressing cells, ligand binding flow cytometry; inhibition, % (about 7 µM as worked out from the volumes in the protocol); 0.2% of 330,000 active; in the data active = inhibition above about 50%
Target sequence (P13612 whole entry, looked up): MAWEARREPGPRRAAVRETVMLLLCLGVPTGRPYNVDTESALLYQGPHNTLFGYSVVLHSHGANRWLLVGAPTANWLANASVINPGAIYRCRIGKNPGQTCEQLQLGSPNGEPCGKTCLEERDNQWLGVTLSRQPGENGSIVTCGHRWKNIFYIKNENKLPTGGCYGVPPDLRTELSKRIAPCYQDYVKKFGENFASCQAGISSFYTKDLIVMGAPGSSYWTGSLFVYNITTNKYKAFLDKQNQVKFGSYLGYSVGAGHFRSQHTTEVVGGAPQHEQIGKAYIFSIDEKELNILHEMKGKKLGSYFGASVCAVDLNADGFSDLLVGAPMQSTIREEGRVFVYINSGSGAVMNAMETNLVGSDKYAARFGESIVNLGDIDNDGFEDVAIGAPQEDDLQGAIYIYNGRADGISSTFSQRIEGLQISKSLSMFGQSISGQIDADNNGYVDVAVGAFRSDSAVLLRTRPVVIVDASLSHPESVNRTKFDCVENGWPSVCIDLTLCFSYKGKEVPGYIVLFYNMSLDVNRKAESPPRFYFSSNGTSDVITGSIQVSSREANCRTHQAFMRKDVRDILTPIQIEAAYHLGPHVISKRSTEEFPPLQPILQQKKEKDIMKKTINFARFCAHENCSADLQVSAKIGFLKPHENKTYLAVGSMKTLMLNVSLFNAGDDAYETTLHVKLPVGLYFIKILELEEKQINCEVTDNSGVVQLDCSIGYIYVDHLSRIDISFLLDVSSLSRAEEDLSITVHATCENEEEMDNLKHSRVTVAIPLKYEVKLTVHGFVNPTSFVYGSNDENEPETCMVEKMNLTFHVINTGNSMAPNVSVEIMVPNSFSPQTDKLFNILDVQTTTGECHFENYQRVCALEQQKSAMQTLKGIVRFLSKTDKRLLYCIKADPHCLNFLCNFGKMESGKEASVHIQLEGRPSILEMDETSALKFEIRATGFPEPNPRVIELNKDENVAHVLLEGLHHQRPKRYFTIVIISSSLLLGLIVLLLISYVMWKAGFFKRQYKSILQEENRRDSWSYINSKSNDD
Platelet DG rel: modulates dense granule release in human platelets. AID 1663. 0.22% of 300,000 active. inhibition, %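 (compounds screened at 7.5 µM in platelet-rich plasma)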. human platelet-rich plasma, SFLLRN dense granule ATP release, luminescence;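 active = mean replicate score, as percent of positive control, at or above 50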
TAAR1 ag: human TAAR1 agonism | Q96RJ0 | CHO RD-HGA16 TAAR1, Fluo-8 calcium fluorescence; vehicle wells 0%, saturating PEA agonist 100% | activation, % at 3 µM | 0.99% of 360,000 active;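 active = activation above the mean activation of all test compounds in the run plus 3 SD, cut at about 38% in these data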
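Test system: RD-HGA16 (CHO) cells co-expressing Gα16 and hTAAR1; dosing: one-point dosing at 3 µM (nominal); timing: 17-24 h seeding, 75 min 37 °C dye, 30 min RT; signal: kinetic Fluo-8 calcium fluorescence; read-out basis: % activation relative to PEA EC100 response; controls: DMSO and PEA EC100; replicates: n 1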
TAAR1 nonsel count: nonselective antagonist in TAAR1 antagonist counter-screen; inhibition, % at 3 µM; AID 651780; shares compounds with TAAR1 antag; counterscreen cell line, calcium fluorescence, antagonist mode; 77% of 2,400 active; in the data active = inhibition above about 22%;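 also: CHO-Ga16 host cells stimulated with ATP at an EC80 level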
TAAR1 antag conf: human TAAR1 antagonism, confirmed. shares compounds with TAAR1 antag. TAAR1-expressing cells, fluorescence antagonist read-out. inhibition, % at 3 µM. 40% of 2,400 active; in the data active = inhibition above about 49%;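 also: CHO-Ga16 host cells challenged with agonist PEA near its EC80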
Ga16 ag counter: counter-screen for TAAR1 antagonists: nonselective Ga16 agonists; activation, % at 3 µM; Ga16-expressing cells, calcium fluorescence, agonist counterscreen; 18% of 2,400 active; AID 651953; shares compounds with TAAR1 antag; in the data active = activation above about 12%
TAAR1 ag count: TAAR1 agonism, antagonist counter-screen. AID 651955. activation, % at 3 µM. 2% of 2,400 active. shares compounds with TAAR1 antag. hTAAR1 cell line, fluorescence activation, agonist mode; in the data active = activation above about 37%;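 also: CHO cells stably expressing TAAR1 with calcium dye readout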
A number is an active result.

CC(C)(C)c1cc(C(=O)N/N=C/c2ccc(-c3ccccc3[N+](=O)[O-])o2)n[nH]1 was read as Rce1 inhib inactive, TAAR1 antag 63, VLA-4 inh inactive, Platelet DG rel inactive, TAAR1 ag inactive, TAAR1 nonsel count 27, TAAR1 antag conf 53, Ga16 ag counter inactive and TAAR1 ag count inactive.
For COc1ccc(OC)c(/C=C/C(=O)OCC(=O)Nc2ccc(Cl)c(S(=O)(=O)N(C)C)c2)c1 the results were Rce1 inhib inactive, TAAR1 antag inactive, VLA-4 inh inactive, Platelet DG rel inactive and TAAR1 ag inactive.
For C/C=C/c1cnc2c(c1)C(=O)N([C@H](C)CO)C[C@@H](C)[C@@H](CN(C)C(=O)NC1CCCC1)O2 the results were TAAR1 antag inactive and TAAR1 ag inactive.
`COc1cc(/C=N\NC(=O)c2cccnc2)ccc1OC(=O)c1ccccc1Cl` gave Rce1 inhib inactive, TAAR1 antag 54.1, VLA-4 inh inactive, Platelet DG rel inactive, TAAR1 ag inactive, TAAR1 nonsel count 27.9, TAAR1 antag conf inactive, Ga16 ag counter 15.7 and TAAR1 ag count inactive.
`O=C(O)c1cccc(NC(=O)c2ccc(Cl)c(S(=O)(=O)N3CCCCCC3)c2)c1` gave Rce1 inhib inactive, TAAR1 antag inactive, VLA-4 inh inactive, Platelet DG rel inactive and TAAR1 ag inactive.
`COc1ccc(NC(=O)CN(C)C(=O)c2cccc(S(=O)(=O)N3CCN(c4ccc(F)cc4)CC3)c2)cc1` gave TAAR1 antag inactive and TAAR1 ag inactive.
Screening CN(C(=O)c1ccc(NC(=O)Cc2cccc(NC(=O)C3CCN(C(=O)C4CC4)CC3)c2)cc1)C1CCCC1 returned TAAR1 antag inactive, VLA-4 inh inactive and TAAR1 ag inactive.
Screening O=C(C1CCCN(c2ncnc3c2nc2n3CCCCC2)C1)N1CCN(c2ccccc2)CC1 (stereo not drawn) returned Rce1 inhib inactive, TAAR1 antag 52, VLA-4 inh inactive, Platelet DG rel inactive, TAAR1 ag inactive, TAAR1 nonsel count 23, TAAR1 antag conf inactive, Ga16 ag counter inactive and TAAR1 ag count inactive.
O=C(OCC(=O)N1CCc2ccccc21)c1c2c(nc3ccccc13)CCCC2 was read as Rce1 inhib inactive, TAAR1 antag 57, VLA-4 inh inactive, Platelet DG rel inactive, TAAR1 ag inactive, TAAR1 nonsel count 24, TAAR1 antag conf inactive, Ga16 ag counter inactive and TAAR1 ag count inactive.
Cc1cc(C)nc(NC(=NCCc2c[nH]c3ccccc23)NC(=O)Nc2ccc(Cl)c(Cl)c2)n1 was read as Rce1 inhib inactive, TAAR1 antag inactive, VLA-4 inh inactive, Platelet DG rel inactive and TAAR1 ag inactive.
Screening CCCCNc1c(-c2ccc(SC3CCCCC3)cc2)nc2ccccn12 returned Rce1 inhib inactive, TAAR1 antag inactive, VLA-4 inh inactive, Platelet DG rel inactive and TAAR1 ag inactive.
Screening CN(CC(=O)Nc1cccc(F)c1)CC(=O)Nc1cccc(S(=O)(=O)N2CCCCCC2)c1 returned Rce1 inhib inactive, TAAR1 antag 61, VLA-4 inh inactive, Platelet DG rel inactive, TAAR1 ag inactive, TAAR1 nonsel count inactive, TAAR1 antag conf inactive, Ga16 ag counter 12 and TAAR1 ag count inactive.
`COCCN(C(=O)Cc1cccs1)C(C(=O)NCc1ccc(OC)cc1)c1ccc(C(C)C)cc1` (stereo not drawn) gave Rce1 inhib inactive, TAAR1 antag 64, VLA-4 inh inactive, Platelet DG rel inactive, TAAR1 ag inactive, TAAR1 nonsel count 29, TAAR1 antag conf 54, Ga16 ag counter inactive and TAAR1 ag count inactive.
`Cc1nn(CC(=O)NCCc2cccs2)c(=O)c2nn(-c3ccccc3)c(C)c12` gave Rce1 inhib inactive, TAAR1 antag inactive, VLA-4 inh inactive, Platelet DG rel inactive and TAAR1 ag inactive.
`CC(NC(=O)c1ccc(Cl)cc1Cl)C(c1ccccc1)N1CCOCC1` (stereo not drawn) gave Rce1 inhib inactive, TAAR1 antag inactive, VLA-4 inh inactive, Platelet DG rel inactive and TAAR1 ag inactive.
`COc1ccc(NC(=O)c2ccc(Cl)c(S(=O)(=O)N3CC(C)OC(C)C3)c2)cn1` (stereo not drawn) gave TAAR1 antag inactive, VLA-4 inh inactive and TAAR1 ag inactive.
COc1ccc(C2c3[nH]c4ccccc4c3C[C@H]3C(=O)N(c4ccccc4C(=O)NCCN4CCOCC4)C(=O)N23)cc1 (stereo partly drawn) was read as Rce1 inhib inactive, TAAR1 antag 53, VLA-4 inh inactive, Platelet DG rel inactive, TAAR1 ag inactive, TAAR1 nonsel count inactive, TAAR1 antag conf inactive, Ga16 ag counter inactive and TAAR1 ag count inactive.
`O=C(N/N=C/c1ccccc1F)c1cccc(NC(=O)c2ccccc2Cl)c1` gave Rce1 inhib inactive, TAAR1 antag 59, VLA-4 inh inactive, Platelet DG rel inactive, TAAR1 ag inactive, TAAR1 nonsel count 29, TAAR1 antag conf 53, Ga16 ag counter inactive and TAAR1 ag count inactive.
COc1ccc(CN2CCN(C(=O)c3cc(-c4cccnc4)nc4ccc(Cl)cc34)CC2)c(OC)c1OC was read as Rce1 inhib inactive, TAAR1 antag 72, VLA-4 inh inactive, Platelet DG rel inactive, TAAR1 ag inactive, TAAR1 nonsel count 32, TAAR1 antag conf 54, Ga16 ag counter inactive and TAAR1 ag count inactive.
O=S(=O)(c1cccs1)N1CCCc2nc(-c3ccc(F)cc3)ccc21 was read as TAAR1 antag 53.3, TAAR1 ag inactive, TAAR1 nonsel count 33.2, TAAR1 antag conf inactive, Ga16 ag counter inactive and TAAR1 ag count inactive.
For Cc1ccc(C)c(NS(=O)(=O)c2cc(C(=O)N3CCc4ccccc4C3)ccc2Cl)c1 the results were Rce1 inhib inactive, TAAR1 antag inactive, VLA-4 inh inactive, Platelet DG rel inactive and TAAR1 ag inactive.
O=C(N/N=C/c1ccc(-c2ccccc2[N+](=O)[O-])o1)c1cccnc1 was read as Rce1 inhib inactive, TAAR1 antag inactive, VLA-4 inh inactive, Platelet DG rel inactive and TAAR1 ag inactive.
Screening Cc1ccc(S(=O)(=O)N2CCOCC2)cc1C(=O)NCCN1C(=O)S/C(=C\c2ccccc2Cl)C1=O returned Rce1 inhib inactive, TAAR1 antag 67, VLA-4 inh inactive, Platelet DG rel inactive, TAAR1 ag inactive, TAAR1 nonsel count 37, TAAR1 antag conf 52, Ga16 ag counter 14 and TAAR1 ag count inactive.
C[C@H](NC(=O)c1nc[nH]c1C(=O)N[C@@H](C)C(=O)OCc1ccccc1)C(=O)OCc1ccccc1 was read as Rce1 inhib inactive, TAAR1 antag 58, VLA-4 inh inactive, Platelet DG rel inactive, TAAR1 ag inactive, TAAR1 nonsel count inactive, TAAR1 antag conf inactive, Ga16 ag counter inactive and TAAR1 ag count inactive.
Screening COc1ccc2ccccc2c1/C=N/Nc1ccc(Cl)c(C(=O)O)c1 returned Rce1 inhib inactive, TAAR1 antag inactive, VLA-4 inh inactive, Platelet DG rel inactive and TAAR1 ag inactive.
O=C(CCc1nc(-c2ccccc2)no1)NCCc1ccccc1 was read as Rce1 inhib inactive, VLA-4 inh inactive and Platelet DG rel inactive.
Screening O=C(Nc1ccccc1)c1ccc(F)c(S(=O)(=O)N2CCOCC2)c1 returned Rce1 inhib inactive, TAAR1 antag inactive, VLA-4 inh inactive, Platelet DG rel inactive and TAAR1 ag inactive.

Bioassay records (PubChem BioAssay)
